These results are taken from ChEMBL document CHEMBL2163220 (J Med Chem, 2012).

Each structure is given as a SMILES string. Active and inactive are the calls of the source. The calls are words filed in the database; no cut-off is given here.

The subject of one test is CWR22R. The test can be described thus: Cytotoxicity against human 22Rv1 cells incubated for 72 hrs by MTT assay. The format is functional, cell-based. The conditions noted are these: 22Rv1, 72 h. Put shortly:
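MTT assay run across a panel of prostate cancer cell lines.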

Test [1] has as its target T1, Androgen receptor (Homo sapiens) (UniProt P10275).
T1 sequence (whole entry): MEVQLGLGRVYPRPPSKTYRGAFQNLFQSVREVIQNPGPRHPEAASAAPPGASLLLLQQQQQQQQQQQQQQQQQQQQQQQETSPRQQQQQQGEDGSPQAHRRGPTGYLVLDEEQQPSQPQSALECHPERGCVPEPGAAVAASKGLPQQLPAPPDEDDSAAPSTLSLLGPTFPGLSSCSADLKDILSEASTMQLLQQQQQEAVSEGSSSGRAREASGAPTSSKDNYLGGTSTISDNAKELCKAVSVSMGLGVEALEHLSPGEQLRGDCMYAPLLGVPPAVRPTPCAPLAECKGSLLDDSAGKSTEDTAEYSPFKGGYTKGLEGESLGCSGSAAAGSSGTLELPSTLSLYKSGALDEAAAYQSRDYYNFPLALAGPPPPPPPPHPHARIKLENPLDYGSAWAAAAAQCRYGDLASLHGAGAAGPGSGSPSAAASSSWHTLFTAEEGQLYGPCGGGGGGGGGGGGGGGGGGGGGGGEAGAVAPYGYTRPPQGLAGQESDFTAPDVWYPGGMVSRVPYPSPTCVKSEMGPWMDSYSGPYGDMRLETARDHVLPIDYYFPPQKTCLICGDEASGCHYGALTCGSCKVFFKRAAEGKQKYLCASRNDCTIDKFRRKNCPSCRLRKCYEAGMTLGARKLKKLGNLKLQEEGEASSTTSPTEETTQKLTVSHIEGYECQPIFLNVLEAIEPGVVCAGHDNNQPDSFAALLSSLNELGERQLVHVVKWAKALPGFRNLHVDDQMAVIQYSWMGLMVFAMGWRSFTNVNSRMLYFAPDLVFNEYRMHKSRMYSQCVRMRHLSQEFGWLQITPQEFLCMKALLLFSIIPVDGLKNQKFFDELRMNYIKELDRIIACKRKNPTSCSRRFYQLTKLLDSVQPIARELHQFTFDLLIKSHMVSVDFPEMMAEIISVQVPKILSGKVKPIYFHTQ
The test can be described thus: Antagonist activity at androgen receptor in human LNCaP cells assessed as increase in Maspin promoter activity by luciferase reporter gene assay. It is filed as functional, cell-based. Put shortly: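 LNCaP cells carrying a maspin promoter-luciferase reporter were treated with compound and read by luciferase activity, in triplicate.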
(Reporter assays use an easily measured gene product as a stand-in for the process of interest.)

Test [2] has as its system PC-3. The test can be described thus: Antagonist activity at androgen receptor ARv7 mutant lacking ligand binding domain expressed in human PC3 cells assessed as reduction in DHT-induced receptor transactivation at 1 uM by luciferase reporter gene assay. It is filed as cell-based. Put shortly: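 AR-v7 (lacks LBD), MMTV-Luc and pRL-TK (Renilla) plasmids transiently transfected into PC-3 cells; cells treated with DMSO vehicle, 0.1 nM DHT, or test compound at 1 μM; transactivation read as luciferase activity (relative luciferase units).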

Test [3] has as its target T2, Glucocorticoid receptor (Homo sapiens) (UniProt P04150).
T2 sequence (whole entry): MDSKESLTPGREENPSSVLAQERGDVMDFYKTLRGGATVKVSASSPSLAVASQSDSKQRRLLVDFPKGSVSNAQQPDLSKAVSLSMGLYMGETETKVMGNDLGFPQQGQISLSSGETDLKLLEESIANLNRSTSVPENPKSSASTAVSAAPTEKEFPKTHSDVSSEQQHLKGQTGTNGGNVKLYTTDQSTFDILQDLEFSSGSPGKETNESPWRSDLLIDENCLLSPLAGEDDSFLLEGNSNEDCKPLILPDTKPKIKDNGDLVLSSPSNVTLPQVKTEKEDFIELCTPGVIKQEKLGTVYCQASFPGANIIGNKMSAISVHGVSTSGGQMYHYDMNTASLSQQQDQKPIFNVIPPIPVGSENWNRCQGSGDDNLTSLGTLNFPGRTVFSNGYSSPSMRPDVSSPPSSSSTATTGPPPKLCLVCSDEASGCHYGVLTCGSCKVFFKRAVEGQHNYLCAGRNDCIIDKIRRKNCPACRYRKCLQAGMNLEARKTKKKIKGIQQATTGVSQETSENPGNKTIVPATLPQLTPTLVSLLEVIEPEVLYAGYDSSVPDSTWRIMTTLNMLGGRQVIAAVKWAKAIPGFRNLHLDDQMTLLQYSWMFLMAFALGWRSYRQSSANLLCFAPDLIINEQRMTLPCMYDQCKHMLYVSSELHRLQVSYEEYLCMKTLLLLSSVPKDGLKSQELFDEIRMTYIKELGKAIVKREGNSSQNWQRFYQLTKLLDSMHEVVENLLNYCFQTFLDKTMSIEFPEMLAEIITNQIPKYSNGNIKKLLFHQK
Kind of test: Agonist activity at glucocorticoid receptor expressed in human PC3 cells assessed as stimulation of receptor transactivation at 1 uM by luciferase reporter gene assay. The conditions noted are these: PC-3. The format is functional, cell-based. Put shortly: (§1)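 PC-3 cells express GR endogenously and were transfected only with the MMTV-luc reporter. Compound tested at 1 μM, alone or against transactivation induced by 10 nM dexamethasone. Read-out was luciferase reporter activity.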

The target in test [4] is T1, Androgen receptor (Homo sapiens). The test can be described thus: Antagonist activity at androgen receptor in human LNCaP cells assessed as reduction in DHT-induced PSA expression by luciferase reporter gene assay. It is filed as functional, cell-based. Put shortly:
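LNCaP cells carrying a PSA-luc reporter were treated with compound at 1 and 2.5 μM in the presence of 1 nM DHT. Fold suppression was calculated relative to 1 nM DHT alone. Run in triplicate.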

Test [5] has the same target. Kind of test: Antagonist activity at androgen receptor expressed in human PC3 cells assessed as reduction in DHT-induced receptor transactivation at 0.1 to 1 uM by luciferase reporter gene assay. It is filed as functional, cell-based. The conditions noted are these: PC-3. The essentials: (§2)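 Full-length wild-type or mutant AR plasmid transiently transfected into PC-3 cells with MMTV-luc and Renilla luciferase reporters. Cells treated with DMSO vehicle or compound at 0.1 and 1 μM, alone or with 0.1 nM DHT. Luciferase read as relative luciferase units. Run in triplicate.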

A further test deals with LNCaP (Homo sapiens). Kind of test: Effect on androgen receptor gene expression in human LNCaP cells at 1 or 2.5 uM incubated for 24 hrs by RT-PCR.
For test [6], the target named is T2, Glucocorticoid receptor (Homo sapiens). Kind of test: Antagonist activity at glucocorticoid receptor expressed in human PC3 cells assessed as reduction in dexamethasone-induced receptor transactivation at 1 uM by luciferase reporter gene assay. It is filed as functional, cell-based. The conditions noted are these: PC-3. Put shortly:
as §1

For test [7], the system named is LNCaP. The test can be described thus: Reduction in androgen receptor protein expression in human LNCAP cells incubated for 24 hrs by Western blotting. The format is functional, cell-based. Put shortly:
(§3)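 LNCaP cells in complete medium were exposed to DMSO or compound at 1, 2.5 and 5 μM for 24 h. Western blot measured AR, maspin, caspase-3 activation and PARP cleavage, with β-actin as loading control.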
A general note: In western blotting, separated proteins are transferred to a membrane and probed.

For test [8], the system named is PC-3. The test can be described thus: Agonist activity at androgen receptor T887A mutant expressed in human PC3 cells assessed as stimulation of receptor transactivation at 0.1 to 1 uM by luciferase reporter gene assay. The format is functional, cell-based. The essentials: as §2
Test [9] concerns LNCaP. Kind of test: Induction of apoptosis in human LNCAP cells assessed as caspase-3 activation incubated for 24 hrs by Western blotting. The format is functional, cell-based. Put shortly: as §3

Regarding `Cc1coc2c1C(=O)C(=O)c1c-2ccc2c1CCCC2(C)C` [TANSHINONE IIA], the IC50 (in general, the concentration that gives 50% inhibition) in the test with CWR22R was 6.7 µM. Moreover, the Activity result (in [1]; in test [4]; with LNCaP [7]; in the test with LNCaP [9]) was “Dose-dependent effect” each time. Further, the result (with PC-3 [2]; in test [3]; in the test with LNCaP (Homo sapiens); in test [6]; in the test with PC-3 [8]) was inactive. The outcome in test [5] was Active.
